pEC50, pIC50: −log10 of the molar value. Active and inactive are the calls of the source. The calls are words filed in the database; no cut-off is given here.
Assays:
[1] = (§1) Antiproliferative activity against human pancreatic stellate cells at 10 uM after 24 to 48 hrs by AlamarBlue assay; format: functional
Method in brief: (§2)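 Transformed human PSC seeded at 3×10^3 cells/well in sextuplicate. Next day exposed to compound at the stated single concentration in 1% FBS medium for 24–48 h. Viability read by AlamarBlue fluorescence (ex/em 544/590 nm). Values are the mean of at least three independent experiments.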

[2] = (§3) Antiproliferative activity against human pancreatic stellate cells at 20 uM after 24 to 48 hrs by AlamarBlue assay; format: functional; method in brief: as §2
Homo sapiens [3] = species on record: Homo sapiens; assay: (§4) Antiproliferative activity against human pancreatic stellate cells at 5 uM after 24 to 48 hrs by AlamarBlue assay; format: functional; method in brief: as §2
[4] = as §4; format: functional; method in brief: as §2
Homo sapiens [5] = species on record: Homo sapiens; assay: as §1; format: functional; method in brief: as §2
Mus musculus [6] = assay: Anti-fibrotic activity in C57BL/6 mouse caerulein-induced chronic pancreatitis model assessed as reduction of tissue edema at 0.5 mg/kg, po administered qd for 6 days per week for 3 weeks using hematoxylin 7211 staining by immunohistochemistry analysis; format: functional, organism-based; set-up: dose 0.5 mg/kg
[7] = Antiproliferative activity against human pancreatic stellate cells after 24 hrs by AlamarBlue assay; format: functional
Method in brief: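 Immortalized human PSC (SV40 large T plus telomerase, DMEM/10% FBS) seeded at 3×10^3 cells/well in sextuplicate. Next day switched to 1% FBS with a range of compound concentrations for 24 h. AlamarBlue fluorescence read at 544/590 nm. IC50 taken by nonlinear regression of fluorescence versus log concentration, as mean ± SEM of at least three independent experiments.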

[8] = Induction of apoptosis in human pancreatic stellate cells after 14 hrs by cell death detection ELISAPLUS assay; format: functional
Method in brief: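 Transformed human PSC (primary cells immortalised with SV40 large T antigen and telomerase; grown in DMEM, 10% FBS, 37 °C) plated at 8×10^3 per well in triplicate; next day switched to 1% FBS with compound at various doses for 14 h. Cytoplasmic nucleosomes detected by sandwich ELISA, absorbance at 405 nm. EC50 by nonlinear regression against log concentration; at least three independent experiments.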

Mus musculus [9] = assay: Anti-fibrotic activity in C57BL/6 mouse caerulein-induced chronic pancreatitis model assessed as reduction of acinar cell damage at 0.5 mg/kg, po administered qd for 6 days per week for 3 weeks using hematoxylin 7211 staining by immunohistochemistry analysis; format: functional, organism-based; set-up: dose 0.5 mg/kg
Mus musculus [10] = assay: Anti-fibrotic activity in C57BL/6 mouse caerulein-induced chronic pancreatitis model assessed as reduction of stromal fibrosis at 0.5 mg/kg, po administered qd for 6 days per week for 3 weeks using hematoxylin 7211 staining by immunohistochemistry analysis; format: functional, organism-based; set-up: dose 0.5 mg/kg
Mus musculus [11] = assay: Anti-fibrotic activity in C57BL/6 mouse caerulein-induced chronic pancreatitis model assessed as reduction of fibrosis at 0.5 mg/kg, po administered qd for 6 days per week for 3 weeks using hematoxylin 7211 staining by image analysis; format: functional, organism-based; set-up: dose 0.5 mg/kg
Method in brief: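 C57BL/6 mice given cerulein 50 μg/kg i.p. hourly for 5 h, 3 d/week for 4 weeks; PBS controls. From week 2, oral gavage at 0.5 mg/kg/d, 6 d/week for 3 weeks, in 0.5% methylcellulose + 0.025% Tween 20. Formalin-fixed paraffin sections (5 μm) stained by IHC for fibronectin with hematoxylin counterstain; percent area of stain quantified by image analysis. n = 10–11 per group.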

Homo sapiens [12] = species on record: Homo sapiens; assay: as §3; format: functional; method in brief: as §2

Row | SMILES | inhibition at 10 µM [1] [%] | inhibition at 20 µM [2] [%] | inhibition at 5 µM [4] [%] | further results
1 | COc1cc(OC)c2c(=O)cc(-c3ccc(OCC(O)CO)cc3)oc2c1 (centres undefined) | 11 | 16 | – | inhibition (Homo sapiens [3]): inactive
2 | COc1cc(OC)c2c(=O)cc(-c3ccc(OCCCN(C)C)cc3)oc2c1 | 59 | 86 | 36 | –
3 | COc1cc(OC)c2c(=O)cc(-c3ccc(OCCF)cc3)oc2c1 | – | 21 | – | inhibition (Homo sapiens [5]): inactive; inhibition (Homo sapiens [3]): inactive
4 | COc1cc(OC)c2c(=O)cc(-c3ccc(Br)cc3)oc2c1 | 10 | 22 | 12 | –
5 | COc1cc(OC)c2c(=O)cc(-c3ccc(OCC4CO4)cc3)oc2c1 (centres undefined) | 89 | 93 | 69 | Activity (Mus musculus [6]): Active; pIC50 [7]: 5.60; pEC50 [8]: 5.02; Activity (Mus musculus [9]): Active; Activity (Mus musculus [10]): Active; Activity (Mus musculus [11]): Active
6 | COc1cc(OC)c2c(=O)cc(-c3ccc(OC4CCN(C)CC4)cc3)oc2c1 | 49 | – | 28 | –
7 | COC(=O)[C@@H]1CCCN1CCOc1ccc(-c2cc(=O)c3c(OC)cc(OC)cc3o2)cc1 | 37 | 67 | 22 | –
8 | COc1cc(OC)c2c(=O)cc(-c3ccc(NCCN(C)C)cc3)oc2c1 | 60 | 84 | 30 | –
9 | O=c1cc(-c2ccc(O)cc2)oc2cc(O)cc(O)c12 [APIGENIN] | 34 | 64 | 11 | Activity (Mus musculus [6]): Active; pIC50 [7]: 4.73; pEC50 [8]: 4.61; Activity (Mus musculus [9]): Active; Activity (Mus musculus [10]): Active; Activity (Mus musculus [11]): Active
10 | COc1cc(OC)c2c(=O)cc(-c3ccc(OCCN4CCCC4=O)cc3)oc2c1 | 14 | 33 | 7 | –
11 | COc1cc(OC)c2c(=O)cc(-c3ccc(O)cc3)oc2c1 | – | – | – | inhibition (Homo sapiens [5]): inactive; inhibition (Homo sapiens [12]): inactive; inhibition (Homo sapiens [3]): inactive
12 | CCN(CC)CCOc1ccc(-c2cc(=O)c3c(OC)cc(OC)cc3o2)cc1 | 60 | 72 | 33 | –
13 | COc1cc(OC)c2c(=O)cc(-c3ccc(OCC(O)CN4CCCC4)cc3)oc2c1 (centres undefined) | 37 | 57 | 21 | –
14 | COc1cc(OC)c2c(=O)cc(-c3ccc(OCCN4CCN(C)CC4)cc3)oc2c1 | 42 | 67 | 22 | –
15 | COc1cc(OC)c2c(=O)cc(-c3ccc(OCCN4CCCC4)cc3)oc2c1 | 66 | 98 | 48 | –
16 | COc1cc(OC)c2c(=O)cc(-c3ccc(-c4ccc(F)nc4)cc3)oc2c1 | 6 | 19 | – | inhibition (Homo sapiens [3]): inactive
17 | COc1cc(O)c2c(=O)cc(-c3ccc(OCCN4CCCC4)cc3)oc2c1 | 39 | 99 | – | inhibition (Homo sapiens [3]): inactive
18 | COc1cc(OC)c2c(=O)cc(-c3ccc(OCCN(C)C)cc3)oc2c1 | 51 | 65 | 19 | –
19 | COc1cc(OC)c2c(=O)cc(-c3ccc(OCCCN)cc3)oc2c1 | 39 | – | 22 | –
20 | COc1cc(OC)c2c(=O)cc(-c3ccc(OCCN4CCOCC4)cc3)oc2c1 | – | – | – | inhibition (Homo sapiens [5]): inactive; inhibition (Homo sapiens [12]): inactive; inhibition (Homo sapiens [3]): inactive
21 | COc1cc(OC)c2c(=O)cc(-c3ccc(OCCN)cc3)oc2c1 | 35 | 70 | 6 | –
22 | COc1cc(OC)c2c(=O)cc(-c3ccc(OCC(O)CN(C)C)cc3)oc2c1 (centres undefined) | 60 | 71 | 42 | –
23 | COc1cc(OC)c2c(=O)cc(-c3ccc(OCC(O)CN4CCCCC4)cc3)oc2c1 (centres undefined) | 65 | 95 | 34 | Activity (Mus musculus [6]): Active; pIC50 [7]: 5.10; pEC50 [8]: 4.45; Activity (Mus musculus [9]): Active; Activity (Mus musculus [10]): Active; Activity (Mus musculus [11]): Active
24 | COc1cc(OC)c2c(=O)cc(-c3ccc(OCCN4CCCCC4)cc3)oc2c1 | 64 | 97 | 45 | –
25 | COc1cc(OC)c2c(=O)cc(-c3ccc(OC4CCNCC4)cc3)oc2c1 | 21 | – | – | inhibition (Homo sapiens [3]): inactive
26 | COc1cc(OC)c2c(=O)cc(-c3ccc(NCCN4CCCC4)cc3)oc2c1 | 51 | 80 | 21 | –
27 | O=c1cc(-c2ccc(OCCN3CCCC3)cc2)oc2cc(O)cc(O)c12 | 71 | 90 | 2 | –
28 | COc1cc(OC)c2c(=O)cc(-c3ccc(OCCBr)cc3)oc2c1 | – | 20 | – | inhibition (Homo sapiens [5]): inactive; inhibition (Homo sapiens [3]): inactive
